Activity calls are given as the source filed them. The rule behind the calls is not given here.
What was measured:
Assay type in all cases: functional, cell-based
[1] = tested on: LNCaP; experiment: Growth inhibition of human LNCAP cells after 72 hrs by Alamar Blue assay
In short: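 LNCaP cells in phenol-red-free RPMI-1640 with 5% FBS were seeded 4000/well for 24 h, then treated with compounds diluted from DMSO into medium (DMSO ≤0.4%). Metabolic activity was read by AlamarBlue endpoint after 72 h. IC50 was calculated at 72 h. DMSO served as negative control and doxorubicin as positive control. Triplicate points; three independent experiments.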

[2] = tested on: LNCaP; experiment: Antiproliferative activity against human LNCAP cells assessed as enlargement, granulation and cell burst at 10 to 100 uM by live-cell imaging method; conditions: TDE = time-dependent effect
In short: (§1)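 LNCaP cells (ATCC) grown in phenol-red-free RPMI-1640 with 5% FBS at 37 °C, 5% CO2, kept in log phase. Cells seeded 4000/well for 24 h, then treated with compounds in DMSO diluted in medium (DMSO ≤0.4%). Plates imaged every 2 h for 96 h by IncuCyte live-cell imaging; growth read as confluence; morphology recorded from the images. DMSO as vehicle control.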

[3] = tested on: LNCaP; experiment: Antiproliferative activity against human LNCAP cells assessed as enlargement, granulation and cell burst measured every 2 hrs for 96 hrs by live-cell imaging method; in short: as §1
[4] = tested on: LNCaP; experiment: Antiproliferative activity against human LNCAP cells assessed as change in cell morphology at 10 to 100 uM measured up to 96 hrs by live-cell imaging method; in short: as §1
[5] = tested on: LNCaP; experiment: Reduction in phosphatidylcholine content in human LNCAP cells at 25 uM after 72 hrs by nile red staining based fluorescence microscopy
In short: (§2)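 LNCaP cells were seeded at 3000/well on poly-L-ornithine-coated plates in phenol-red-free RPMI-1640 with 5% FBS for 48 h, then treated for 72 h. Cells were fixed in 4% paraformaldehyde for 20 min on ice and stained 20 min at RT in PBS with 1.0 μg/mL DAPI and 0.25 μg/mL Nile Red. Mean fluorescence was measured for neutral lipids (Cy3) and phospholipids (Cy5) in ~300 cells at 10×. Analysis used one-way ANOVA with Dunnett's test. DMSO was the negative control and TOFA the positive control. Duplicate points; three independent experiments.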

[6] = tested on: LNCaP; experiment: Reduction in phosphatidylethanolamine content in human LNCAP cells at 25 uM after 72 hrs by nile red staining based fluorescence microscopy; in short: as §2
[7] = tested on: LNCaP; experiment: Reduction in phosphatidylserine content in human LNCAP cells at 25 uM after 72 hrs by nile red staining based fluorescence microscopy; in short: as §2
[8] = tested on: LNCaP; experiment: Reduction in sterol content in human LNCAP cells at 60 uM after 72 hrs by nile red staining based fluorescence microscopy; in short: as §2
[9] = tested on: LNCaP; experiment: Reduction in triglyceride content in human LNCAP cells at 60 uM after 72 hrs by nile red staining based fluorescence microscopy; in short: as §2
[10] = tested on: LNCaP; experiment: Reduction in fatty acid content in human LNCAP cells at 60 uM after 72 hrs by nile red staining based fluorescence microscopy; in short: as §2
[11] = tested on: LNCaP; experiment: Reduction in phosphatidylcholine content in human LNCAP cells at 60 uM after 72 hrs by nile red staining based fluorescence microscopy; in short: as §2
[12] = tested on: LNCaP; experiment: Reduction in phosphatidylethanolamine content in human LNCAP cells at 60 uM after 72 hrs by nile red staining based fluorescence microscopy; in short: as §2
[13] = tested on: LNCaP; experiment: Reduction in phosphatidylserine content in human LNCAP cells at 60 uM after 72 hrs by nile red staining based fluorescence microscopy; in short: as §2
[14] = tested on: LNCaP; experiment: Reduction in sterol content in human LNCAP cells at 10 uM after 72 hrs by nile red staining based fluorescence microscopy; in short: as §2
[15] = tested on: LNCaP; experiment: Reduction in triglyceride content in human LNCAP cells at 10 uM after 72 hrs by nile red staining based fluorescence microscopy; in short: as §2
[16] = tested on: LNCaP; experiment: Reduction in fatty acid content in human LNCAP cells at 10 uM after 72 hrs by nile red staining based fluorescence microscopy; in short: as §2
[17] = tested on: LNCaP; experiment: Reduction in phosphatidylcholine content in human LNCAP cells at 10 uM after 72 hrs by nile red staining based fluorescence microscopy; in short: as §2
[18] = tested on: LNCaP; experiment: Reduction in phosphatidylethanolamine content in human LNCAP cells at 10 uM after 72 hrs by nile red staining based fluorescence microscopy; in short: as §2
[19] = tested on: LNCaP; experiment: Reduction in phosphatidylserine content in human LNCAP cells at 10 uM after 72 hrs by nile red staining based fluorescence microscopy; in short: as §2

Question: With CC(=O)OC[C@@]12[C@@H](OC(C)=O)CC[C@](C)(O)[C@]13OC(C)(C)[C@H](C[C@@H]2OC(=O)/C=C/c1ccccc1)[C@H]3O as the molecule, how does the IC50 [1] read?
Answer: > 10 µM

Question: C/C=C(\C)C(=O)OCC1(C)O[C@]23[C@H](OC(C)=O)[C@H]1[C@H](O)[C@H](OC(=O)/C=C/c1ccccc1)[C@]2(C)[C@@H](OC(=O)COC(C)=O)CC[C@]3(C)O (stereo partly specified) was tested. Which IC50 [1] did it give?
Answer: > 10 µM

Question: And the Activity [2]?
Answer: tde

Question: What about the Activity [3] of the same molecule?
Answer: Dose-dependent effect

Question: What about the Activity [4] of the same molecule?
Answer: Active

Question: And the Activity [5]?
Answer: Active

Question: What about the Activity [6] of the same molecule?
Answer: Active

Question: What about the Activity [7] of the same molecule?
Answer: Active

Question: With CC(=O)OC[C@@]12[C@@H](OC(C)=O)CC[C@](C)(O)[C@]13OC(C)(C)[C@H]([C@H](O)[C@@H]2OC(=O)/C=C/c1ccccc1)[C@H]3OC(C)=O as the molecule, how does the IC50 [1] read?
Answer: > 10 µM

Question: How did the IC50 [1] turn out when CC(=O)OC[C@@]12[C@@H](OC(C)=O)CC[C@](C)(O)[C@]13OC(C)(COC(=O)c1ccccc1)[C@H](C[C@@H]2OC(=O)/C=C/c1ccccc1)[C@H]3O (stereo partly specified) was run?
Answer: > 10 µM

Question: For CC(=O)OC[C@@]12[C@@H](OC(C)=O)CC[C@](C)(O)[C@]13OC(C)(C)[C@H](C[C@@H]2OC(=O)/C=C/c1ccccc1)[C@H]3OC(C)=O, which IC50 [1] is on record?
Answer: > 10 µM

Question: What about the Activity [8] of the same molecule?
Answer: Active

Question: And the Activity [9]?
Answer: Active

Question: What about the Activity [10] of the same molecule?
Answer: Active

Question: And the Activity [11]?
Answer: Active

Question: And the Activity [12]?
Answer: Active

Question: What about the Activity [13] of the same molecule?
Answer: Active

Question: With CCCCCCCCCCCCCCOc1ccc(C(=O)O)o1 as the molecule, how does the Activity [14] read?
Answer: Active

Question: What about the Activity [15] of the same molecule?
Answer: Active

Question: What about the Activity [16] of the same molecule?
Answer: Active

Question: And the Activity [17]?
Answer: Active

Question: And the Activity [18]?
Answer: Active

Question: And the Activity [19]?
Answer: Active

Question: Which IC50 [1] does the source give for CC(=O)OC[C@@]12[C@@H](OC(C)=O)CC[C@](C)(O)[C@]13OC(C)(COC(=O)c1ccccc1)[C@H](C[C@@H]2OC(=O)/C=C/c1ccccc1)[C@H]3OC(C)=O (stereo partly specified) here?
Answer: > 10 µM

Question: For C/C=C(\C)C(=O)OCC1(C)O[C@]23[C@H](OC(C)=O)[C@H]1C[C@H](OC(=O)/C=C/c1ccccc1)[C@]2(COC(C)=O)[C@@H](OC(=O)COC(C)=O)CC[C@]3(C)O (stereo partly specified), which IC50 [1] is on record?
Answer: > 10 µM

Question: Which IC50 [1] does the source give for CC(=O)OCC(=O)O[C@H]1CC[C@](C)(O)[C@]23OC(C)(COC(=O)c4ccccc4)[C@H]([C@H](O)[C@H](OC(=O)/C=C/c4ccccc4)[C@]12C)[C@H]3OC(C)=O (stereo partly specified) here?
Answer: > 10 µM

From ChEMBL document CHEMBL3393041, “Denhaminols A-H, dihydro-β-agarofurans from the endemic Australian rainforest plant Denhamia celastroides” (J Nat Prod, 2015)
